Assay results: ChEMBL document CHEMBL4152188, “Design, synthesis and biological evaluation of C(4) substituted monobactams as antibacterial agents against multidrug-resistant Gram-negative bacteria” (Eur J Med Chem, 2018)

Legend:
Type in all cases: functional
Pseudomonas aeruginosa [1] = experiment: Antibacterial activity against IMP-4 producing Pseudomonas aeruginosa isolate 212886 after 18 hrs by CLSI broth microdilution method; conditions: isolate 212886, 18 h
Escherichia coli [2] = experiment: Antibacterial activity against extended-spectrum beta-lactamase producing Escherichia coli isolate 106342 after 18 hrs by CLSI broth microdilution method; conditions: isolate 106342, 18 h
Escherichia coli [3] = experiment: Selectivity index, ratio of MIC for against Escherichia coli isolate 210737 to MIC for Escherichia coli isolate 210737 in presence of BPL
Pseudomonas aeruginosa [4] = experiment: Antibacterial activity against IMP-4 producing Pseudomonas aeruginosa isolate 209321 after 18 hrs by CLSI broth microdilution method; conditions: isolate 209321, 18 h
Klebsiella pneumoniae [5] = experiment: Antibacterial activity against KPC-2 producing Klebsiella pneumoniae isolate 212232 after 18 hrs by CLSI broth microdilution method; conditions: isolate 212232, 18 h
Escherichia coli [6] = experiment: Selectivity index, ratio of MIC for against extended-spectrum beta-lactamase producing Escherichia coli isolate 209285 to MIC for extended-spectrum beta-lactamase producing Escherichia coli isolate 209285 in presence of BPL
Escherichia coli [7] = experiment: Antibacterial activity against extended-spectrum beta-lactamase producing Escherichia coli isolate 212648 after 18 hrs in presence of BPL by CLSI broth microdilution method; conditions: isolate 212648, 18 h
Outline: (§1)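 CLSI broth microdilution against clinical isolates (ESBL E. coli, KPC-2 MDR K. pneumoniae, IMP-4 MDR P. aeruginosa; five per species). Iron limitation: Mueller-Hinton broth supplemented with 16 mg/liter 2,2'-bipyridyl to complex iron and induce iron uptake systems. Read-out: MIC.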

Escherichia coli [8] = experiment: Antibacterial activity against extended-spectrum beta-lactamase producing Escherichia coli isolate 106342 after 18 hrs in presence of BPL by CLSI broth microdilution method; conditions: isolate 106342, 18 h; outline: as §1
Pseudomonas aeruginosa [9] = experiment: Antibacterial activity against IMP-4 producing Pseudomonas aeruginosa isolate 212886 after 18 hrs in presence of BPL by CLSI broth microdilution method; conditions: isolate 212886, 18 h; outline: as §1
Escherichia coli [10] = experiment: Antibacterial activity against Escherichia coli isolate 210737 after 18 hrs in presence of BPL by CLSI broth microdilution method; conditions: isolate 210737, 18 h; outline: as §1
Klebsiella pneumoniae [11] = experiment: Antibacterial activity against KPC-2 producing Klebsiella pneumoniae isolate 212423 after 18 hrs by CLSI broth microdilution method; conditions: isolate 212423, 18 h
Pseudomonas aeruginosa [12] = experiment: Antibacterial activity against IMP-4 producing Pseudomonas aeruginosa isolate 209471 after 18 hrs in presence of BPL by CLSI broth microdilution method; conditions: isolate 209471, 18 h; outline: as §1
Escherichia coli [13] = experiment: Antibacterial activity against extended-spectrum beta-lactamase producing Escherichia coli isolate 209285 after 18 hrs by CLSI broth microdilution method; conditions: isolate 209285, 18 h
Pseudomonas aeruginosa [14] = experiment: Antibacterial activity against IMP-4 producing Pseudomonas aeruginosa isolate 209321 after 18 hrs in presence of BPL by CLSI broth microdilution method; conditions: isolate 209321, 18 h; outline: as §1
Klebsiella pneumoniae [15] = experiment: Selectivity index, ratio of MIC for against KPC-2 producing Klebsiella pneumoniae isolate 212229 to MIC for against KPC-2 producing Klebsiella pneumoniae isolate 212229 in presence of BPL
Escherichia coli [16] = experiment: Antibacterial activity against extended-spectrum beta-lactamase producing Escherichia coli isolate 208687 after 18 hrs by CLSI broth microdilution method; conditions: isolate 208687, 18 h
Escherichia coli [17] = experiment: Antibacterial activity against extended-spectrum beta-lactamase producing Escherichia coli isolate 208687 after 18 hrs in presence of BPL by CLSI broth microdilution method; conditions: isolate 208687, 18 h; outline: as §1
Klebsiella pneumoniae [18] = experiment: Selectivity index, ratio of MIC for against KPC-2 producing Klebsiella pneumoniae isolate 209735 to MIC for against KPC-2 producing Klebsiella pneumoniae isolate 209735 in presence of BPL
Pseudomonas aeruginosa [19] = experiment: Selectivity index, ratio of MIC for against IMP-4 producing Pseudomonas aeruginosa isolate 209321 to MIC for against IMP-4 producing Pseudomonas aeruginosa isolate 209321 in presence of BPL
Pseudomonas aeruginosa [20] = experiment: Antibacterial activity against IMP-4 producing Pseudomonas aeruginosa isolate 208247 after 18 hrs by CLSI broth microdilution method; conditions: isolate 208247, 18 h
Escherichia coli [21] = experiment: Selectivity index, ratio of MIC for against extended-spectrum beta-lactamase producing Escherichia coli isolate 212648 to MIC for extended-spectrum beta-lactamase producing Escherichia coli isolate 212648 in presence of BPL
Pseudomonas aeruginosa [22] = experiment: Selectivity index, ratio of MIC for against IMP-4 producing Pseudomonas aeruginosa isolate 208247 to MIC for against IMP-4 producing Pseudomonas aeruginosa isolate 208247 in presence of BPL
Pseudomonas aeruginosa [23] = experiment: Antibacterial activity against IMP-4 producing Pseudomonas aeruginosa isolate 207272 after 18 hrs in presence of BPL by CLSI broth microdilution method; conditions: isolate 207272, 18 h; outline: as §1
Escherichia coli [24] = experiment: Antibacterial activity against Escherichia coli isolate 210737 after 18 hrs by CLSI broth microdilution method; conditions: isolate 210737, 18 h
Klebsiella pneumoniae [25] = experiment: Antibacterial activity against KPC-2 producing Klebsiella pneumoniae isolate 209632 after 18 hrs by CLSI broth microdilution method; conditions: isolate 209632, 18 h
Pseudomonas aeruginosa [26] = experiment: Selectivity index, ratio of MIC for against IMP-4 producing Pseudomonas aeruginosa isolate 209471 to MIC for against IMP-4 producing Pseudomonas aeruginosa isolate 209471 in presence of BPL
Pseudomonas aeruginosa [27] = experiment: Selectivity index, ratio of MIC for against IMP-4 producing Pseudomonas aeruginosa isolate 212886 to MIC for against IMP-4 producing Pseudomonas aeruginosa isolate 212886 in presence of BPL
Pseudomonas aeruginosa [28] = experiment: Antibacterial activity against IMP-4 producing Pseudomonas aeruginosa isolate 209471 after 18 hrs by CLSI broth microdilution method; conditions: isolate 209471, 18 h
Escherichia coli [29] = experiment: Antibacterial activity against extended-spectrum beta-lactamase producing Escherichia coli isolate 212648 after 18 hrs by CLSI broth microdilution method; conditions: isolate 212648, 18 h
Klebsiella pneumoniae [30] = experiment: Antibacterial activity against KPC-2 producing Klebsiella pneumoniae isolate 209735 after 18 hrs by CLSI broth microdilution method; conditions: isolate 209735, 18 h
Escherichia coli [31] = experiment: Selectivity index, ratio of MIC for against extended-spectrum beta-lactamase producing Escherichia coli isolate 208687 to MIC for extended-spectrum beta-lactamase producing Escherichia coli isolate 208687 in presence of BPL
Klebsiella pneumoniae [32] = experiment: Antibacterial activity against KPC-2 producing Klebsiella pneumoniae isolate 209735 after 18 hrs in presence of BPL by CLSI broth microdilution method; conditions: isolate 209735, 18 h; outline: as §1
Klebsiella pneumoniae [33] = experiment: Selectivity index, ratio of MIC for against KPC-2 producing Klebsiella pneumoniae isolate 212232 to MIC for against KPC-2 producing Klebsiella pneumoniae isolate 212232 in presence of BPL
Klebsiella pneumoniae [34] = experiment: Selectivity index, ratio of MIC for against KPC-2 producing Klebsiella pneumoniae isolate 212423 to MIC for against KPC-2 producing Klebsiella pneumoniae isolate 212423 in presence of BPL
Pseudomonas aeruginosa [35] = experiment: Antibacterial activity against IMP-4 producing Pseudomonas aeruginosa isolate 208247 after 18 hrs in presence of BPL by CLSI broth microdilution method; conditions: isolate 208247, 18 h; outline: as §1
Pseudomonas aeruginosa [36] = experiment: Antibacterial activity against IMP-4 producing Pseudomonas aeruginosa isolate 207272 after 18 hrs by CLSI broth microdilution method; conditions: isolate 207272, 18 h
Klebsiella pneumoniae [37] = experiment: Antibacterial activity against KPC-2 producing Klebsiella pneumoniae isolate 209632 after 18 hrs in presence of BPL by CLSI broth microdilution method; conditions: isolate 209632, 18 h; outline: as §1
Klebsiella pneumoniae [38] = experiment: Antibacterial activity against KPC-2 producing Klebsiella pneumoniae isolate 212229 after 18 hrs by CLSI broth microdilution method; conditions: isolate 212229, 18 h
Klebsiella pneumoniae [39] = experiment: Antibacterial activity against KPC-2 producing Klebsiella pneumoniae isolate 212229 after 18 hrs in presence of BPL by CLSI broth microdilution method; conditions: isolate 212229, 18 h; outline: as §1
Escherichia coli [40] = experiment: Selectivity index, ratio of MIC for against extended-spectrum beta-lactamase producing Escherichia coli isolate 106342 to MIC for extended-spectrum beta-lactamase producing Escherichia coli isolate 106342 in presence of BPL
Klebsiella pneumoniae [41] = experiment: Antibacterial activity against KPC-2 producing Klebsiella pneumoniae isolate 212423 after 18 hrs in presence of BPL by CLSI broth microdilution method; conditions: isolate 212423, 18 h; outline: as §1
Klebsiella pneumoniae [42] = experiment: Selectivity index, ratio of MIC for against KPC-2 producing Klebsiella pneumoniae isolate 209632 to MIC for against KPC-2 producing Klebsiella pneumoniae isolate 209632 in presence of BPL
Pseudomonas aeruginosa [43] = experiment: Selectivity index, ratio of MIC for against IMP-4 producing Pseudomonas aeruginosa isolate 207272 to MIC for against IMP-4 producing Pseudomonas aeruginosa isolate 207272 in presence of BPL
Escherichia coli [44] = experiment: Antibacterial activity against extended-spectrum beta-lactamase producing Escherichia coli isolate 209285 after 18 hrs in presence of BPL by CLSI broth microdilution method; conditions: isolate 209285, 18 h; outline: as §1
Klebsiella pneumoniae [45] = experiment: Antibacterial activity against KPC-2 producing Klebsiella pneumoniae isolate 212232 after 18 hrs in presence of BPL by CLSI broth microdilution method; conditions: isolate 212232, 18 h; outline: as §1

CC(C)C(O/N=C(\C(=O)N[C@@H]1C(=O)N(S(=O)(=O)O)[C@@H]1COC(=O)c1ccc(O)c(O)c1Cl)c1csc(N)n1)c1cc(=O)c(O)cn1O (stereo not given in full)
1: Selectivity Index (Escherichia coli [6]) | Selectivity Index (Pseudomonas aeruginosa [26])
4 µg/mL: MIC (Klebsiella pneumoniae [32]) | MIC (Klebsiella pneumoniae [37]) | MIC (Klebsiella pneumoniae [39]) | MIC (Klebsiella pneumoniae [41]) | MIC (Klebsiella pneumoniae [45])
> 64 µg/mL: MIC (Pseudomonas aeruginosa [1]) | MIC (Pseudomonas aeruginosa [9]) | MIC (Escherichia coli [10]) | MIC (Pseudomonas aeruginosa [20]) | MIC (Pseudomonas aeruginosa [23]) | MIC (Escherichia coli [24]) | MIC (Pseudomonas aeruginosa [35]) | MIC (Pseudomonas aeruginosa [36])
2: Selectivity Index (Pseudomonas aeruginosa [19]) | Selectivity Index (Escherichia coli [21]) | Selectivity Index (Escherichia coli [31]) | Selectivity Index (Escherichia coli [40])
8: Selectivity Index (Klebsiella pneumoniae [15]) | Selectivity Index (Klebsiella pneumoniae [18]) | Selectivity Index (Klebsiella pneumoniae [33]) | Selectivity Index (Klebsiella pneumoniae [42])
4: Selectivity Index (Klebsiella pneumoniae [34])
8 µg/mL: MIC (Escherichia coli [8])
32 µg/mL: MIC (Klebsiella pneumoniae [5]) | MIC (Escherichia coli [13]) | MIC (Pseudomonas aeruginosa [14]) | MIC (Escherichia coli [16]) | MIC (Klebsiella pneumoniae [25]) | MIC (Escherichia coli [29]) | MIC (Klebsiella pneumoniae [30]) | MIC (Klebsiella pneumoniae [38]) | MIC (Escherichia coli [44])
16 µg/mL: MIC (Escherichia coli [2]) | MIC (Escherichia coli [7]) | MIC (Klebsiella pneumoniae [11]) | MIC (Escherichia coli [17])
64 µg/mL: MIC (Pseudomonas aeruginosa [4]) | MIC (Pseudomonas aeruginosa [12]) | MIC (Pseudomonas aeruginosa [28])
1 - 2: Selectivity Index (Escherichia coli [3]) | Selectivity Index (Pseudomonas aeruginosa [22]) | Selectivity Index (Pseudomonas aeruginosa [27]) | Selectivity Index (Pseudomonas aeruginosa [43])
